# Data published in ChEMBL document CHEMBL3797028, “Novel S1P1 receptor agonists - Part 4: Alkylaminomethyl substituted aryl head groups” (Eur J Med Chem, 2016).
# pEC50: −log10 of the molar value.
# Legend:
# [1] = Selectivity ratio of EC50 for human recombinant S1PR3 expressed in CHO cell membranes to EC50 for human recombinant S1PR1 expressed in CHO cell membranes; assay type: cell-based
# How it was run: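 Compound and membranes are pre-incubated 30 min at rt, then incubated 1 h at rt, filtered and counted. EC50 is the concentration giving 50% of S1P-defined specific binding, as the geometric mean of ≥3 independent duplicate runs. Ratio = EC50 S1PR3/EC50 S1PR1.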
# [2] = molecular target: Sphingosine 1-phosphate receptor 3 (Homo sapiens, UniProt Q99500); assay: Agonist activity at human recombinant S1PR3 expressed in CHO cell membranes assessed as [35S]GTPgammaS binding preincubated for 30 mins followed by [35S]GTPgammaS addition measured after 1 hr by topcount analysis; assay type: functional
# Chain of Sphingosine 1-phosphate receptor 3 (Q99500 whole entry): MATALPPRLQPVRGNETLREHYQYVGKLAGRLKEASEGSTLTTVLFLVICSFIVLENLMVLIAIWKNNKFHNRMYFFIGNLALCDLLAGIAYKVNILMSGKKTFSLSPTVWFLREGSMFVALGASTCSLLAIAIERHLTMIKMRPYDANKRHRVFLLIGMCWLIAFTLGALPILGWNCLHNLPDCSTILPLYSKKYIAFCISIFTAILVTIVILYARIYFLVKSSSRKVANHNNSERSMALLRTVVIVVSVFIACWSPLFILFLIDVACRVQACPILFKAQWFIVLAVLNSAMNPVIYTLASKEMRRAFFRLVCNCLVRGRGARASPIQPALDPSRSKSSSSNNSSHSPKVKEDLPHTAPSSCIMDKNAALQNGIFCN
# How it was run: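 Membranes from CHO cells expressing recombinant human S1P1 or S1P3 were used. Buffer was 20 mM Hepes pH 7.4, 100 mM NaCl, 5 mM MgCl2, 0.1% fatty-acid-free BSA, 2.5% DMSO and 50 pM 35S-GTPgammaS. GDP was […] for S1P3. Compound was preincubated 30 min at rt, then incubated 1 h at rt with 35S-GTPgammaS. Bound label was collected by filtration and counted. Specific binding was taken against 10 uM S1P. EC50 was the 50%-of-specific-binding concentration, reported as the geometric mean of at least three independent duplicate runs.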
# [3] = molecular target: Sphingosine 1-phosphate receptor 1 (Homo sapiens, UniProt P21453); assay: Agonist activity at human recombinant S1PR1 expressed in CHO cell membranes assessed as [35S]GTPgammaS binding preincubated for 30 mins followed by [35S]GTPgammaS addition measured after 1 hr by topcount analysis
# Chain of Sphingosine 1-phosphate receptor 1 (P21453 whole entry): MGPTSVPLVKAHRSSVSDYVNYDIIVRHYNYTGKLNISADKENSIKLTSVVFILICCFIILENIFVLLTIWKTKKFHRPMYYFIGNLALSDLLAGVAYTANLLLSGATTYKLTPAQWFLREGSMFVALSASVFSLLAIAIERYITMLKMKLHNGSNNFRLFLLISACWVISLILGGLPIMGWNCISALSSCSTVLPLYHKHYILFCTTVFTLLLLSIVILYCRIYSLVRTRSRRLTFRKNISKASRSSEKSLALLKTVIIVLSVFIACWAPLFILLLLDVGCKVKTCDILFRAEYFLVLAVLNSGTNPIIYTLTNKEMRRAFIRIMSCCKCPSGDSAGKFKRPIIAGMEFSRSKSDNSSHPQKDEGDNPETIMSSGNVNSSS
pEC50 [2],pEC50 [3],Compound,Ratio EC50 [1]
5.68,7.82,CCc1cc(-c2noc(-c3cc(C)cc(CNCC(C)C)c3)n2)cc(C)c1OC[C@@H](O)CNC(=O)CO,140
5.85,7.70,CCc1cc(-c2noc(-c3cc(C)c(CNCC(C)C)s3)n2)cc(C)c1OC[C@@H](O)CNC(=O)CO,70
< 5.00,7.02,CCc1cc(-c2noc(-c3cc(C)nc(CN4CCCC4)c3)n2)cc(C)c1OC[C@@H](O)CNC(=O)CO,> 105
5.49,–,CCc1cc(-c2noc(-c3ccc(CN(C)C)c(C)c3)n2)cc(C)c1OC[C@@H](O)CNC(=O)CO,–
< 5.00,6.41,CCc1cc(-c2noc(-c3ccc(C)c(CN(C)C)c3)n2)cc(C)c1OC[C@@H](O)CNC(=O)CO,> 26
< 5.00,7.40,CCc1cc(-c2noc(-c3cc(C)nc(CN(C)C)c3)n2)cc(C)c1OC[C@@H](O)CNC(=O)CO,> 250
6.42,8.39,CCCN(C)Cc1cc(C)cc(-c2nc(-c3cc(C)c(OC[C@@H](O)CNC(=O)CO)c(CC)c3)no2)c1,93
5.54,6.51,CCCCN(C)Cc1cc(-c2nc(-c3cc(C)c(OC[C@@H](O)CNC(=O)CO)c(CC)c3)no2)ccc1C,9
5.37,6.52,CCCN(C)Cc1cc(-c2nc(-c3cc(C)c(OC[C@@H](O)CNC(=O)CO)c(CC)c3)no2)ccc1C,14
5.92,7.01,CCc1cc(-c2noc(-c3ccc(C)c(CN(C)CC(C)C)c3)n2)cc(C)c1OC[C@@H](O)CNC(=O)CO,12
6.68,9.00,CCc1cc(-c2nc(-c3cc(C)c(OC[C@@H](O)CNC(=O)CO)c(CC)c3)no2)ccc1CN(CC)CC,210
5.36,8.19,CCc1cc(-c2noc(-c3sc(CN(C)C)c(C)c3C)n2)cc(C)c1OC[C@@H](O)CNC(=O)CO,687
8.85,8.96,CCc1cc(-c2noc(-c3cc(CN(C)CC(C)C)cc(C(C)C)c3)n2)cc(C)c1OC[C@@H](O)CNC(=O)CO,< 2
5.09,7.35,CCc1cc(-c2noc(-c3cc(C)nc(CN(CC)CC)c3)n2)cc(C)c1OC[C@@H](O)CNC(=O)CO,180
7.00,9.00,CCc1cc(-c2nc(-c3cc(C)c(OC[C@@H](O)CNC(=O)CO)c(CC)c3)no2)ccc1CN(C)CC,100
–,8.10,CCc1cc(-c2nnc(-c3cc(C)nc(N(CC)CC)c3)o2)cc(C)c1OC[C@@H](O)CNC(=O)CO,–
–,8.29,CCc1cc(-c2nc(-c3cc(C)c(CCC(=O)NCCO)c(CC)c3)no2)cnc1N(C)C(C)C,–
6.43,7.85,CCCN(C)Cc1sc(-c2nc(-c3cc(C)c(OC[C@@H](O)CNC(=O)CO)c(CC)c3)no2)c(C)c1C,26
< 5.00,8.27,CCc1cc(-c2noc(-c3ccc(CN(C)C)s3)n2)cc(C)c1OC[C@@H](O)CNC(=O)CO,> 1850
7.35,9.52,CCc1cc(-c2nc(-c3cc(C)c(OC[C@@H](O)CNC(=O)CO)c(CC)c3)no2)sc1CN(C)C,150
7.70,9.30,CCCN(C)Cc1sc(-c2nc(-c3cc(C)c(OC[C@@H](O)CNC(=O)CO)c(CC)c3)no2)cc1CC,40
< 5.00,6.57,CCc1cc(-c2noc(-c3ccc(CNCC(C)C)c(C)c3)n2)cc(C)c1OC[C@@H](O)CNC(=O)CO,> 37
5.34,8.17,CCc1cc(-c2noc(-c3ccc(CN(C)CC)s3)n2)cc(C)c1OC[C@@H](O)CNC(=O)CO,676
< 5.00,6.31,CCc1cc(-c2noc(-c3cc(CN(C)CC(C)C)ccc3C)n2)cc(C)c1OC[C@@H](O)CNC(=O)CO,> 20
< 5.00,6.80,CCc1cc(-c2noc(-c3ccc(CN(C)C)cc3)n2)cc(C)c1OC[C@@H](O)CNC(=O)CO,> 62
5.64,7.26,CCc1cc(-c2noc(-c3sc(CN(C)CC(C)C)c(C)c3C)n2)cc(C)c1OC[C@@H](O)CNC(=O)CO,42

pEC50 [2],pEC50 [3],Compound,Ratio EC50 [1]
< 5.00,6.52,CCCNCc1cccc(-c2nc(-c3cc(C)c(OC[C@@H](O)CNC(=O)CO)c(CC)c3)no2)c1,> 33
< 5.00,6.64,CCc1cc(-c2noc(-c3ccc(CN(C)C)cc3C)n2)cc(C)c1OC[C@@H](O)CNC(=O)CO,> 43
< 5.00,6.81,CCc1cc(-c2noc(-c3cc(C)c(CN(C)CCN(C)C)s3)n2)cc(C)c1OC[C@@H](O)CNC(=O)CO,> 64
–,6.96,CCc1cc(-c2noc(-c3cc(C)nc(CN(CC)CC)c3)n2)cc(C)c1OC[C@@H](O)CO,–
6.25,8.00,CCc1cc(-c2noc(-c3ccc(CN(CC)CC)c(C)c3)n2)cc(C)c1OC[C@@H](O)CNC(=O)CO,56
8.10,8.96,CCc1cc(CN(C)CC(C)C)cc(-c2nc(-c3cc(C)c(OC[C@@H](O)CNC(=O)CO)c(CC)c3)no2)c1,7
< 5.00,7.59,CCc1cc(-c2noc(-c3cc(C)c(C=O)s3)n2)cc(C)c1OC[C@@H](O)CNC(=O)CO,–
< 5.00,6.69,CCc1cc(-c2noc(-c3ccc(CNC(C)C)s3)n2)cc(C)c1OC[C@@H](O)CNC(=O)CO,> 49
6.92,9.22,CCCN(C)Cc1sc(-c2nc(-c3cc(C)c(OC[C@@H](O)CNC(=O)CO)c(CC)c3)no2)cc1C,200
5.77,8.55,CCc1cc(-c2noc(-c3cc(C)c(CN(C)CCO)s3)n2)cc(C)c1OC[C@@H](O)CNC(=O)CO,607
5.82,8.37,CCCCN(C)Cc1cc(-c2nc(-c3cc(C)c(OC[C@@H](O)CNC(=O)CO)c(CC)c3)no2)cc(C)n1,349
< 5.00,7.85,CCc1cc(-c2noc(-c3cc(C)c(CNC)s3)n2)cc(C)c1OC[C@@H](O)CNC(=O)CO,> 714
< 5.00,6.72,CCc1cc(-c2noc(-c3cccc(CNC)c3)n2)cc(C)c1OC[C@@H](O)CNC(=O)CO,> 53
6.46,8.28,CCCCN(C)Cc1ccc(-c2nc(-c3cc(C)c(OC[C@@H](O)CNC(=O)CO)c(CC)c3)no2)cc1C,66
6.04,7.85,CCc1cc(-c2noc(-c3ccc(CN(C)CC)c(C)c3)n2)cc(C)c1OC[C@@H](O)CNC(=O)CO,65
5.26,7.16,CCc1cc(-c2noc(-c3cc(C)c(CN(C)C)c(C)c3)n2)cc(C)c1OC[C@@H](O)CNC(=O)CO,> 80
5.05,6.55,CCc1cc(-c2noc(-c3ccc(C)c(CN(C)CC)c3)n2)cc(C)c1OC[C@@H](O)CNC(=O)CO,32
8.46,8.55,CCCc1cc(CN(C)CC(C)C)cc(-c2nc(-c3cc(C)c(OC[C@@H](O)CNC(=O)CO)c(CC)c3)no2)c1,< 2
< 5.00,5.68,CCc1cc(-c2noc(-c3ccc(CNC)cc3)n2)cc(C)c1OC[C@@H](O)CNC(=O)CO,> 4.8
6.82,8.89,CCc1cc(-c2noc(-c3cc(C)c(CN(C)CC)s3)n2)cc(C)c1OC[C@@H](O)CNC(=O)CO,115
6.06,8.07,CCCN(C)Cc1cc(-c2nc(-c3cc(C)c(OC[C@@H](O)CNC(=O)CO)c(CC)c3)no2)cc(C)n1,102
< 5.00,6.72,CCc1cc(-c2noc(-c3ccc(CNC)s3)n2)cc(C)c1OC[C@@H](O)CNC(=O)CO,> 53
5.51,7.30,CCc1cc(-c2noc(-c3ccc(CN4CCCC4)c(C)c3)n2)cc(C)c1OC[C@@H](O)CNC(=O)CO,62
6.92,9.15,CCCCN(C)Cc1sc(-c2nc(-c3cc(C)c(OC[C@@H](O)CNC(=O)CO)c(CC)c3)no2)cc1C,171
< 5.00,5.63,CCc1cc(-c2noc(-c3ccc(C)c(CNCC(C)C)c3)n2)cc(C)c1OC[C@@H](O)CNC(=O)CO,> 4
< 5.00,6.53,CCNCc1ccc(-c2nc(-c3cc(C)c(OC[C@@H](O)CNC(=O)CO)c(CC)c3)no2)s1,> 34
